We go through 23 molecules from ChEMBL document CHEMBL1156149, “Cyclic sulfones as novel P3-caps for hepatitis C virus NS3/4A (HCV NS3/4A) protease inhibitors: synthesis and evaluation of inhibitors with improved potency and pharmacokinetic profiles” (J Med Chem, 2010).

One data set has as its system Hepatitis C virus. Put plainly: Antiviral activity against Hepatitis C virus infected in human hepatoma cells assessed as inhibition of viral replication. Format: functional, organism-based, Hepacivirus hominis.
The nature of data set [1]: Inhibition of HCV NS3/4A protease. Further details: species or system Hepacivirus hominis.
Data set [2] is described as follows: Plasma concentration in monkey at 3 mg/kg, po after 8 hrs. Format: ADME, organism-based, Macaca mulatta. More on the design: dose 3 mg/kg, route oral. The settings on record: rhesus monkey.
A short description of data set [3]: Ratio of plasma concentration in monkey at 3 mg/kg, po after 8 hrs to EC90 for Hepatitis C virus. Further details: dose 3 mg/kg, route oral. The settings on record: in vivo. In kind it is ADME, organism-based.
Data set [4] is described as follows: AUC (0 to 24 hrs) in monkey at 3 mg/kg, po. Format: ADME, organism-based, Macaca mulatta. Further details: time < 24 hr, dose 3 mg/kg, route oral. The following applies: rhesus monkey, plasma.
A short description of data set [5]: AUC (0 to 6 hrs) in rat at 10 mg/kg, po. In kind it is ADME, organism-based. More on the design: time < 6 hr, dose 10 mg/kg, route oral. The settings on record: plasma. Summed up: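 Rats dosed orally at 10 mg/kg in 0.4% methylcellulose in water, in a rapid rat protocol. Blood was withdrawn periodically and pooled, and plasma AUC was calculated over the stated interval.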

A short description of data set [6]: AUC in monkey at 3 mg/kg. Format: ADME, organism-based, Macaca mulatta. The settings on record: rhesus monkey, plasma. Further details: dose 3 mg/kg. The essentials:
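Oral dosing of monkeys at 3 mpk, with compound suspended in 0.4% methylcellulose. Exposure was reported as plasma AUC(0-24h) in μM h. Plasma concentration at 8 h was also taken and expressed as a ratio to cellular EC90.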

Data set [7] is described as follows: Bioavailability in monkey at 3 mg/kg. In kind it is ADME, organism-based, Macaca mulatta. The settings on record: rhesus monkey, in vivo.
Data set [8] in a line: AUC in rat at 10 mg/kg. Format: ADME, organism-based. Further details: dose 10 mg/kg. The following applies: plasma. The essentials: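 Rats were given compound orally at 10 mg/kg in 0.4% methylcellulose in water. Blood was sampled periodically and pooled (rapid rat protocol). Plasma exposure was reported as AUC(0-6h) in μM h.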

In the case of `C=CCNC(=O)C(=O)[C@H](CCC1CC1)NC(=O)[C@@H]1[C@H]2[C@@H](CN1C(=O)[C@@H](NC(=O)NC1([C@H]3CCCCS3(=O)=O)CCCCC1)C(C)(C)C)C2(C)C`, the EC90 (as a rule, the concentration at which the effect reaches the 90% level) with Hepatitis C virus was determined as 40 nM. Further, in data set [1], the Ki (as a rule, a dissociation constant, usually derived from enzyme kinetics or from competition with a known ligand) worked out at 4 nM.

As to `CC1(NC(=O)N[C@H](C(=O)N2C[C@@H]3[C@H]([C@H]2C(=O)NC(CC2CCC2)C(=O)C(N)=O)C3(C)C)C(C)(C)C)CCCCC1` (some centres undefined), the EC90 in the data set on Hepatitis C virus (read-out: EC90) came to 200 nM. The molecule also showed an inhibition constant (Ki) in data set [1] of 9 nM.

In the case of `CCCC[C@H](NC(=O)[C@@H]1[C@H]2[C@@H](CN1C(=O)[C@@H](NC(=O)NC1([C@H]3CCCCS3(=O)=O)CCCCC1)C(C)(C)C)C2(C)C)C(=O)C(=O)NC1CC1`, in the data set with Hepatitis C virus, the EC90 is 50 nM. This molecule had a Ki in data set [1] of 10 nM.

Turning to `C=CCNC(=O)C(=O)[C@H](CCCC)NC(=O)[C@@H]1[C@H]2[C@@H](CN1C(=O)[C@@H](NC(=O)NC1([C@H]3CCCCS3(=O)=O)CCCCC1)C(C)(C)C)C2(C)C`, the EC90 in the data set on Hepatitis C virus stood at 60 nM. In data set [1], the affinity corresponds to a Ki of 12 nM.

In the case of `CCC[C@H](NC(=O)[C@@H]1[C@H]2[C@@H](CN1C(=O)[C@@H](NC(=O)NC1([C@H]3CCCCS3(=O)=O)CCCCC1)C(C)(C)C)C2(C)C)C(=O)C(=O)NC1CC1`, in the data set on Hepatitis C virus, the EC90 is 40 nM. In data set [1], the affinity, expressed as Ki, was 12 nM.

For the molecule `CC(C)(C)[C@H](NC(=O)NC1([C@H]2CCCS2(=O)=O)CCCCC1)C(=O)N1C[C@@H]2[C@H]([C@H]1C(=O)N[C@@H](CCC1CC1)C(=O)C(=O)NC1CC1)C2(C)C`, in the data set on Hepatitis C virus, the 90% effect concentration (EC90) came out at 40 nM. In addition, the Ki in [1] was 4 nM.

As to `CCCC[C@H](NC(=O)[C@@H]1[C@H]2[C@@H](CN1C(=O)[C@@H](NC(=O)NC1([C@H]3CCCCS3(=O)=O)CCCCC1)C1(C)CCCCC1)C2(C)C)C(=O)C(=O)NC1CC1`, the EC90 in the data set with Hepatitis C virus was 100 nM. The same molecule registered a Ki in data set [1] of 8 nM.

On to `CCC[C@H](NC(=O)[C@@H]1[C@H]2[C@@H](CN1C(=O)[C@@H](NC(=O)NC1([C@H]3CCCCS3(=O)=O)CCCCC1)C1(C)CCCCC1)C2(C)C)C(=O)C(=O)NC1CC1`, for which the EC90 in the data set with Hepatitis C virus amounted to 50 nM. This molecule also gave a Ki in [1] of 7 nM.

`CC1([C@H](NC(=O)NC2([C@H]3CCCS3(=O)=O)CCCCC2)C(=O)N2C[C@@H]3[C@H]([C@H]2C(=O)N[C@@H](CCC2CC2)C(=O)C(=O)NC2CC2)C3(C)C)CCCCC1` showed a concentration at 8 h in data set [2] of 303 nM. In addition, the Ratio in data set [3] amounted to 8. The AUC(0-t) (as a rule, exposure summed from dosing to a finite time, without extrapolation to infinity) at 24 h in [4] stood at 3.5 µM·h. For the same molecule, in the data set with Hepatitis C virus, the concentration for an effect of 90% (EC90) is 40 nM. The affinity in data set [1], expressed as Ki, was 3 nM.

In the case of `C=CCNC(=O)C(=O)C(CCC)NC(=O)[C@@H]1[C@H]2[C@@H](CN1C(=O)[C@@H](NC(=O)NC1([C@H]3CCCS3(=O)=O)CCCCC1)C(C)(C)C)C2(C)C` (mixture of isomers), the EC90 in the data set with Hepatitis C virus stood at 35 nM. Besides, the Ki in data set [1] was found to be 6 nM.

On to `CCCC[C@H](NC(=O)[C@@H]1C2C(CN1C(=O)[C@@H](NC(=O)NC1([C@@H]3CCCS3(=O)=O)CCCCC1)C(C)(C)C)C2(C)C)C(=O)C(=O)NC1CC1` (single isomer, unassigned), for which the EC90 in the data set on Hepatitis C virus was 30 nM. In addition, in data set [1], affinity was put at a Ki of 4 nM.

Regarding `CCCC[C@H](NC(=O)[C@@H]1C2C(CN1C(=O)[C@@H](NC(=O)NC1([C@H]3CCS3(=O)=O)CCCCC1)C(C)(C)C)C2(C)C)C(=O)C(=O)NC1CC1` (single isomer, unassigned), the EC90 in the data set with Hepatitis C virus was 60 nM. The molecule further came in with a Ki in data set [1] of 10 nM.

For the molecule `CCCC[C@H](NC(=O)[C@@H]1C2C(CN1C(=O)[C@@H](NC(=O)NC1([C@@H]3CCS3(=O)=O)CCCCC1)C(C)(C)C)C2(C)C)C(=O)C(=O)NC1CC1` (single isomer, unassigned), the EC90 with Hepatitis C virus was 120 nM. Besides, in [1], the Ki was 5 nM.

`CCCC[C@H](NC(=O)[C@@H]1C2C(CN1C(=O)[C@@H](NC(=O)NC1([C@@H]3CCCCS3(=O)=O)CCCCC1)C(C)(C)C)C2(C)C)C(=O)C(=O)NC1CC1` (single isomer, unassigned): the EC90 in the data set with Hepatitis C virus is 60 nM. In data set [1], this molecule yielded a Ki of 11 nM.

With `C=CCNC(=O)C(=O)[C@H](CCC)NC(=O)[C@@H]1C2C(CN1C(=O)[C@@H](NC(=O)NC1([C@H]3CCCCS3(=O)=O)CCCCC1)C(C)(C)C)C2(C)C` (single isomer, unassigned), the EC90 with Hepatitis C virus came to 30 nM. In data set [1], this molecule yielded a Ki of 3 nM.

With `C=CCNC(=O)C(=O)[C@H](CCCC)NC(=O)[C@@H]1C2C(CN1C(=O)[C@@H](NC(=O)NC1([C@H]3CCCS3(=O)=O)CCCCC1)C(C)(C)C)C2(C)C` (single isomer, unassigned), the AUC(0-t) at 24 h in data set [4] amounted to 2.2 µM·h. Further, in the data set with Hepatitis C virus, the EC90 is 30 nM. This molecule also displayed a Ki in [1] of 3 nM.

With `C=CCNC(=O)C(=O)[C@H](CCC1CC1)NC(=O)[C@@H]1C2C(CN1C(=O)[C@@H](NC(=O)NC1([C@H]3CCCS3(=O)=O)CCCCC1)C(C)(C)C)C2(C)C` (single isomer, unassigned), the EC90 in the data set on Hepatitis C virus amounted to 35 nM. Further, in data set [1], the Ki came out at 4 nM.

For the molecule `CC1(C)C2CN(C(=O)[C@@H](NC(=O)NC3([C@H]4CCCCS4(=O)=O)CCCCC3)C(C)(C)C)[C@H](C(=O)N[C@@H](CCC3CC3)C(=O)C(=O)NC3CC3)C21` (single isomer, unassigned), the EC90 in the data set with Hepatitis C virus is 40 nM. For the same molecule, in [1], the affinity, expressed as Ki, was 6 nM.

Take `CCC[C@H](NC(=O)[C@@H]1C2C(CN1C(=O)[C@@H](NC(=O)NC1([C@H]3CCCS3(=O)=O)CCCCC1)C(C)(C)C)C2(C)C)C(=O)C(=O)NC1CC1` (single isomer, unassigned): in the data set on Hepatitis C virus, the EC90 amounted to 20 nM. In data set [1], the Ki turned out to be 4 nM.

Turning to `CCCC[C@H](NC(=O)[C@@H]1C2C(CN1C(=O)[C@@H](NC(=O)NC1([C@H]3CCCS3(=O)=O)CCCCC1)C1(C)CCCCC1)C2(C)C)C(=O)C(=O)NC1CC1` (single isomer, unassigned), the concentration at 8 h in data set [2] is 742 nM. The Ratio in [3] is recorded as 37. In addition, in data set [4], the AUC(0-t) at 24 h turned out to be 9 µM·h. Moreover, the EC90 in the data set with Hepatitis C virus came out at 20 nM. In [1], this molecule yielded a Ki of 3 nM.

With `CCC[C@H](NC(=O)[C@@H]1C2C(CN1C(=O)[C@@H](NC(=O)NC1([C@H]3CCCS3(=O)=O)CCCCC1)C1(C)CCCCC1)C2(C)C)C(=O)C(=O)NC1CC1` (single isomer, unassigned), the concentration at 8 h in data set [2] turned out to be 934 nM. In addition, the Ratio in data set [3] was 47. The same molecule displayed an AUC(0-t) at 24 h in [4] of 20.8 µM·h. Moreover, the EC90 in the data set on Hepatitis C virus came out at 20 nM. For the same molecule, in data set [1], the Ki amounted to 2 nM.

`CCCC[C@H](NC(=O)[C@@H]1C2C(CN1C(=O)[C@@H](NC(=O)NC1([C@H]3CCCS3(=O)=O)CCCCC1)C(C)(C)C)C2(C)C)C(=O)C(=O)NC1CC1` (single isomer, unassigned) registered an AUC(0-t) at 6 h in [5] of 0.9 µM·h. The concentration at 8 h in data set [2] amounted to 10 nM. In addition, in data set [3], the Ratio is on record as 0.5. The molecule further gave an AUC(0-t) at 24 h in data set [4] of 0.4 µM·h. Also, the EC90 in the data set on Hepatitis C virus turned out to be 20 nM. This molecule also registered a Ki in data set [1] of 4 nM.

For the molecule `CC(C)(C)NC(=O)N[C@H](C(=O)N1C[C@H]2[C@@H]([C@H]1C(=O)NC(CC1CCC1)C(=O)C(N)=O)C2(C)C)C(C)(C)C` (some centres undefined) [BOCEPREVIR], the figures for the area under the curve (AUC) in [6] and in data set [8] were 0.12 µM·h and 1.52 µM·h, respectively. Further, in [7], the bioavailability – broadly, the share of a dose that reaches the circulation, judged against a reference dose that is usually intravenous – turned out to be 4%. Moreover, in data set [4], the AUC(0-t) at 24 h came out at 0.12 µM·h. Further, the EC90 with Hepatitis C virus (read-out: EC90) worked out at 350 nM. Further, the Ki in [1] was determined as 14 nM.
